Source: publication PMC8386104 (RSC Chemical Biology, 2020)
Bridge positions count the residues as written; N and C are the ends. Ends that are not written are not given here. Peptide text beside a SMILES is read from it.

Experiments:
MM96L cells = experiment: Live-cell confocal microscopy, intracellular location, MM96L; format: cell-based, human; conditions: spinning disc confocal, serum-free media, 1 and 4 μM cPF4PD-A488, 6 μM PF4P_pDI-A488, 1 μM cPF4Pext_pDI-A488
Summary of the method: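 MM96L cells were grown in RPMI with 2 mM L-glutamine, 10 mM sodium pyruvate and 10% FBS, and plated at 16 000 per chamber-slide well overnight (37 °C, 5% CO2). Cells were washed into serum-free medium and stained with MitoTracker Red (100 nM final, 5 min). Medium was then replaced with Alexa Fluor 488-labeled peptide in serum-free medium. Cells were imaged live over time at 37 °C, 5% CO2.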

[1] = Stability of peptides in human serum; format: in vitro ADME; conditions: 25% (v/v) human serum, pH 7.5
Summary of the method: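 Peptide (50 μM final) was held 0, 1, 2, 4, 8 and 24 h in 25% (v/v) human serum in PBS (pH 7.5). Serum proteins were precipitated with ACN containing 2% TFA. The full-length peptide peak (MS-confirmed) was quantified by RP-HPLC at 215 nm as a percentage of 0 h recovery. A PBS-only incubation served as control. Single experiment, three technical replicates.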

MDM2 = MDM2 (Homo sapiens, UniProt Q00987); experiment: Fluorescence polarization competition, F-pDI:MDM2; format: binding; conditions: for IC50, inhibition of F-pDI:MDM2 interaction: fluorescence polarization, 10 nM F-pDI, 8 nM MDM2, Tris buffer, three technical replicates
RBC hemolysis = format: cell-based; conditions: human, red blood cells (RBCs), 0.25% v/v
Summary of the method: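 Donor RBCs were pelleted (4000 rpm, 1 min) and washed three times in PBS. Peptides diluted in PBS (0.25–32 μM) were incubated with RBCs (0.25% v/v final) for 1 h at 37 °C. After pelleting, supernatant A415 gave released hemoglobin. Triton X-100 (0.1% final) set 100% and PBS 0% hemolysis. Single experiment, RBCs from three donors.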

[2] = Cell toxicity, resazurin, PBMCs; format: cell-based; conditions: human, peripheral blood mononuclear cells (PBMCs)
Summary of the method: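 Heparinized blood from healthy donors was diluted 1:1 with PBS, separated on Ficoll-Paque (1400 rpm, 30 min) and the interface layer washed three times in PBS. Cells (5000/well) received serially diluted peptide (0.25–32 μM) for 24 h at 37 °C, 5% CO2, then a resazurin read at 560/585 nm. Triton X-100 (0.1%) set 100%, PBS 0%. CC50 came from a Hill fit; single experiment, three donors.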

MDMX = target: T1, MDMX (Homo sapiens, UniProt O15151); experiment: Fluorescence polarization competition, F-pDI:MDMX; format: binding; conditions: for IC50, inhibition of F-pDI:MDMX interaction: fluorescence polarization, 10 nM F-pDI, 45 nM MDMX, Tris buffer, three technical replicates
T1 sequence (O15151 1-490): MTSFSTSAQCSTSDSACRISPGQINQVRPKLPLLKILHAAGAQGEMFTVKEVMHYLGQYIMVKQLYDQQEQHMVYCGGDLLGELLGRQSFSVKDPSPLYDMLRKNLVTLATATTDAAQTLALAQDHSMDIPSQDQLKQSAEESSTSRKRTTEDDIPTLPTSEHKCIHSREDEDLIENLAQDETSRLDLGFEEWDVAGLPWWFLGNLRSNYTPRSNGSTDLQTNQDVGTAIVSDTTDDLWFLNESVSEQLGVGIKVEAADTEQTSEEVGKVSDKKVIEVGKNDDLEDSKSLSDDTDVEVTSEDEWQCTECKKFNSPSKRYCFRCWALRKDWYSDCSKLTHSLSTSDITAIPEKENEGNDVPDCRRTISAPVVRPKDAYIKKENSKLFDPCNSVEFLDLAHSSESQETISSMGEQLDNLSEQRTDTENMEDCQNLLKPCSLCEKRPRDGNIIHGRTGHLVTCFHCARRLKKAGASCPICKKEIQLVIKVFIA
Summary of the method: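 Competition fluorescence polarization with fluorescein-labeled pDI (p53 mimic) bound to MDMX, read at 489/515 nm. F-pDI:MDMX signal defined 0% inhibition and free F-pDI in Tris buffer 100%. Percent inhibition was taken from the change in polarization relative to F-pDI. IC50 came from Hill-fitted dose-response curves; three technical replicates.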

[3] = Cell toxicity, resazurin, HEK293; format: cell-based; conditions: human, HEK293 embryonic kidney cells
Summary of the method: (§1)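 Peptides serially diluted (0.25–32 μM) and incubated 24 h at 37 °C, 5% CO2 with 5000 cells/well. HEK293 was grown in DMEM and HaCaT in RPMI with 2 mM L-glutamine and 10 mM sodium pyruvate, both with 10% FBS and penicillin/streptomycin. Resazurin-to-resorufin fluorescence was read at 560/585 nm. Triton X-100 (0.1%) set 100% and PBS 0% toxicity. CC50 came from Hill-fitted curves; three independent experiments.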

[4] = Cell toxicity, resazurin, HaCaT; format: cell-based; conditions: human, HaCaT keratinocyte cells
Summary of the method: as §1

[5] = tested on: HeLa cervical cancer cells; experiment: Cell toxicity, resazurin, HeLa; format: cell-based, human; conditions: cervix, p53 WT (rep), 24 h, 0.25–32 μM peptide, mean ± SD, three independent experiments
Summary of the method: (§2)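 5000 cells/well were exposed to serially diluted peptide (0.25–32 μM) for 24 h at 37 °C, 5% CO2. Viability was read by resazurin-to-resorufin fluorescence (ex 560, em 585 nm), with 0.1% Triton X-100 set as 100% toxicity and PBS as 0%. CC50 came from a Hill-slope saturation fit. Mean ± SD of three independent experiments on different days.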

MM96L melanoma cells = experiment: Cell toxicity, resazurin, MM96L; format: cell-based, human; conditions: p53 WT, 24 h, 0.25–32 μM peptide, mean ± SD, three independent experiments
Summary of the method: as §2

MCF7 breast cancer cells = experiment: Cell toxicity, resazurin, MCF7; format: cell-based, human; conditions: p53 WT, 24 h, 0.25–32 μM peptide, mean ± SD, three independent experiments
Summary of the method: as §2

[6] = tested on: panel of cancerous and noncancerous cell lines, PBMCs and RBCs; experiment: Cytotoxic activity across the panel of cell lines; format: cell-based, human; conditions: 24 h, resazurin (RBC 1 h hemolysis)
Summary of the method: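 Cell lines and PBMCs (Ficoll-separated from PBS-diluted heparinized blood, PBS-washed) were read by 24 h resazurin fluorescence; PBMC data came from one experiment with three donors. RBCs were washed in PBS, then incubated at 0.25% v/v with peptide in PBS for 1 h at 37 °C. After pelleting, supernatant A415 gave hemoglobin release, with 0.1% Triton X-100 as 100% and PBS as 0%.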

[7] = tested on: HCT116 colorectal cancer cells; experiment: Cell toxicity, resazurin, HCT116; format: cell-based, human; conditions: p53 WT, 24 h, 0.25–32 μM peptide, mean ± SD, three independent experiments
Summary of the method: as §2

MDA-MB-231 cells [8] = experiment: Internalization of labeled peptides, flow cytometry, MDA-MB-231; format: cell-based, human; conditions: read-out: FC50 (peptide concentration to detect fluorescence in 50% of cells), MDA-MB-231, 1 h, serum free medium, 0.06–2 μM labeled peptide, 10 000 cells, at least two independent experiments
Summary of the method: (§3)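 Cells were grown in DMEM with 10% FBS and seeded at 10^5 per well overnight (37 °C, 5% CO2). Serial dilutions of Alexa Fluor 488-labeled peptide in serum-free medium were added for 1 h, then cells were harvested. Flow cytometry used ex 488 nm/em 530/30 nm at 330 V, and readings were repeated after Trypan Blue quench (0.02% w/v final). % fluorescent cells was taken above the no-peptide threshold, and FC50 was fitted by Hill equation.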

MCF7 cells = experiment: Internalization of labeled peptides, flow cytometry, MCF7; format: cell-based, human; conditions: read-out: FC50 (peptide concentration to detect fluorescence in 50% of cells), MCF7, 1 h, serum free medium, 0.06–2 μM labeled peptide, 10 000 cells, at least two independent experiments
Summary of the method: as §3

MDA-MB-231 cells [9] = experiment: Live-cell confocal microscopy, intracellular location, MDA-MB-231; format: cell-based, human; conditions: spinning disc confocal, serum-free media, 4 μM (sub-lethal)
p53:MDM2 = conditions: read-out: inhibition of p53:MDM2; previously reported; cited from earlier work

Sequence of MDM2 (Q00987 whole entry): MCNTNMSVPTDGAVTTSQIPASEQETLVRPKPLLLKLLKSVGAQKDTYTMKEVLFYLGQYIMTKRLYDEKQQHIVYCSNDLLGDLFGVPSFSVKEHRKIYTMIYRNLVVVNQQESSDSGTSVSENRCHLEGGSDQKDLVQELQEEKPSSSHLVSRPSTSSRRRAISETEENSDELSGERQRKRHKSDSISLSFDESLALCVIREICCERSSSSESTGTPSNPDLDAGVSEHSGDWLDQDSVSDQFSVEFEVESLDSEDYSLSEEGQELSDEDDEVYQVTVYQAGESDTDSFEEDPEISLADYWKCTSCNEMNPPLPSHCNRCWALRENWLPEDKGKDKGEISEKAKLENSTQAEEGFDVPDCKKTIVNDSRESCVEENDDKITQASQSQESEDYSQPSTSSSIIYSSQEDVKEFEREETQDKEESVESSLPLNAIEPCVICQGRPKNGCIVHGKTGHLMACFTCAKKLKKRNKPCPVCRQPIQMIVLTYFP

Compound	intracellular location, MM96L (MM96L cells)	remaining at 24 h, 50 μM [1]	HC50 at 1 h (RBC hemolysis)	CC50 at 24 h [2]	CC50 at 24 h [3]	CC50 at 24 h [4]	CC50, HeLa [5]	CC50, MM96L (MM96L melanoma cells)	CC50, MCF7 (MCF7 breast cancer cells)	CC50, HCT116 [7]	also measured
A488 GCGGPLYKKIIKKLLESIIKKGGXGGSGGLTFEHYWAQLTGGC* (disulfide) [cPF4Pext_pDI-A488]	enter directly into the cell cytoplasm										
CC[C@H](C)[C@@H]1NC(=O)[C@H](CCCCN)NC(=O)[C@H](CCCCN)NC(=O)[C@H](Cc2ccc(O)cc2)NC(=O)[C@H](CC(C)C)NC(=O)[C@@H]2CCCN2C(=O)CNC(=O)CNC(=O)[C@@H](N)CSSC[C@@H](C(=O)N[C@@H](CCC(=O)O)C(=O)N[C@@H](CO)C(N)=O)NC(=O)[C@H](CC(C)C)NC(=O)[C@H](CCCCN)NC(=O)[C@H](CCCCN)NC(=O)[C@H]([C@@H](C)CC)NC(=O)[C@H]([C@@H](C)CC)NC(=O)[C@H](CCCCN)NC(=O)[C@H](CCCCN)NC(=O)[C@H](Cc2ccc(O)cc2)NC(=O)[C@H](CC(C)C)NC(=O)[C@@H]2CCCN2C(=O)[C@H](C)NC(=O)CNC(=O)CNC(=O)[C@H](CO)NC(=O)CNC(=O)CNC(=O)[C@H](CO)NC(=O)[C@H](CCC(=O)O)NC(=O)[C@H](CC(C)C)NC(=O)[C@H](CC(C)C)NC(=O)[C@H](CCCCN)NC(=O)[C@H](CCCCN)NC(=O)[C@H]([C@@H](C)CC)NC1=O [cPF4PD] (H-CGGPLYKKIIKKLLESGGSGGAPLYKKIIKKLCES-NH2; disulfide 1-33)		~75%	> 64 µM	9.1 ± 1.3 µM	> 32 µM	9.1 ± 0.7 µM					IC50, inhibition of F-pDI:MDM2 interaction (MDM2): did not inhibit; IC50, inhibition of F-pDI:MDMX interaction (MDMX): did not inhibit
APLYKKIIKKLLES-NH2 [PF4P]			> 64 µM	> 32 µM	> 32 µM	> 32 µM	>32 µM	>32 µM	>32 µM		cytotoxic activity against the tested cells [6]: not active against any of the tested cells
A488 LQAPLTFEHYWALLTSGGXGGAPLYKKIIKKLLES* [PF4P_pDI-A488]	enter directly into the cell cytoplasm										
CGGPLYKKIIKKLLESIIKKGGSGGSGGLTFEHYWAQLTGGC-NH2 (disulfide 1-42) [cPF4Pext_pDI]			> 64 µM	4.3 ± 0.4 µM	19.1 ± 0.5 µM	7.2 ± 0.3 µM	∼32 ± 5 μM	2.5 ± 0.1 µM	18.6 ± 2.0 µM	11.7 ± 0.9 µM	IC50 (MDMX): 0.08 µM
LQAPLYKKIIKKLLESGGSGGAPLYKKIIKKLLES-NH2 [PF4PD]		20%	> 64 µM	14 ± 0.9 µM	13.7 ± 2.2 µM	4.3 ± 0.2 µM	17.2 ± 2.2 µM	1.6 ± 0.1 µM	17.6 ± 2.0 µM	4.8 ± 0.8 µM	IC50, inhibition of F-pDI:MDM2 interaction (MDM2): did not inhibit; IC50, inhibition of F-pDI:MDMX interaction (MDMX): did not inhibit
LQAPLTFEHYWALLTSGGSGGAPLYKKIIKKLLES-NH2 [PF4P_pDI]		60%	> 64 µM	> 32 µM	27.5 ± 2.3 µM	17.1 ± 1.6 µM	>32 µM	13.2 ± 0.7 µM	>32 µM	25.5 ± 2.1 µM	inhibition at 0.001 µM (MDM2; read-out: inhibition of F-pDI binding to MDM2): > 50%; inhibition at 0.001 µM (MDMX; read-out: inhibition of F-pDI binding to MDMX): > 50%
CQAPLYKKIIKKLLESGGSGGAPLYKKIIKKLLCES* A488 (sidechain bridge or staple) [cPF4PD-A488]	enter directly into the cell cytoplasm										EC50 (MDA-MB-231 cells [8]): 0.16 µM; EC50 (MCF7 cells): 0.65 µM; intracellular location, MDA-MB-231 (MDA-MB-231 cells [9]): entry of the labeled peptide into the cytoplasm was observed within two hours
